In article PMC5554713 (ChemMedChem, 2017):

Experiments:
CaMKIIδ [1] = target: T1, CaMKIIδ (Homo sapiens, UniProt Q13557); test: Radiometric kinase assay; format: biochemical
In short: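 Outsourced radiometric assay using conventional filter-binding, which directly measures kinase catalytic activity toward a specific substrate. Run as a concentration-dependent study.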

CaMKIIδ [2] = target: T1, CaMKIIδ; format: biochemical; details: read-out: inhibition of CaMKIIδ enzyme activity
δ subtype of CaMKII [3] = details: cited from earlier work; for kinase activity, δ subtype of CaMKII: at 0.5 μM
CaMKII = details: cited from earlier work
δ subtype of CaMKII [4] = details: cited from earlier work; for activity against δ subtype of CaMKII: at 1 μM; for inhibition of δ subtype of CaMKII: at 10 μM
γ subtype of CaMKII = details: cited from earlier work; for activity against γ subtype of CaMKII: at 1 μM; for inhibition of γ subtype of CaMKII: at 10 μM
α subtype of CaMKII = details: cited from earlier work; for kinase activity, α subtype of CaMKII: at 0.5 μM
β subtype of CaMKII [5] = details: cited from earlier work; for kinase activity, β subtype of CaMKII: at 0.5 μM
β subtype of CaMKII [6] = details: cited from earlier work; for activity against β subtype of CaMKII: at 1 μM; for inhibition of β subtype of CaMKII: at 10 μM
CaMKIIγ = details: at 0.5 μM; cited from earlier work
300 kinases = details: at 0.5 μM; cited from earlier work

CCN(CC)CCCC(C)Nc1nc(/C=C/c2ccccc2)nc2cc(Cl)ccc12 (stereo not shown) [Compound 1, (E)-N4-(7-chloro-2-styrylquinazolin-4-yl)-N1,N1-diethylpentane-1,4-diamine]
IC50 (CaMKIIδ [1]): ~5000 nM | IC50 for inhibition of CaMKIIδ enzyme activity (CaMKIIδ [1]; concentration-dependent study, radiometric assay): single-digit micromolar | inhibition at 50 µM (CaMKIIδ [2]): ≥ 50%

CN([C@@H](Cc1ccc(OS(=O)(=O)c2cccc3cnccc23)cc1)C(=O)N1CCN(c2ccccc2)CC1)S(=O)(=O)c1cccc2cnccc12 [KN-62]
kinase activity, δ subtype of CaMKII (δ subtype of CaMKII [3]): 90% | Ki (CaMKII): 900 nM | activity against δ subtype of CaMKII (δ subtype of CaMKII [4]): Neither compound showed activity | inhibition of δ subtype of CaMKII (δ subtype of CaMKII [4]): 9% | activity against γ subtype of CaMKII (γ subtype of CaMKII): Neither compound showed activity | inhibition of γ subtype of CaMKII (γ subtype of CaMKII): 13% | kinase activity, α subtype of CaMKII (α subtype of CaMKII): 90% | kinase activity, β subtype of CaMKII (β subtype of CaMKII [5]): 90% | activity against β subtype of CaMKII (β subtype of CaMKII [6]): Neither compound showed activity | inhibition of β subtype of CaMKII (β subtype of CaMKII [6]): 22% | kinase activity, γ subtype of CaMKII (CaMKIIγ): 90%

COc1ccc(S(=O)(=O)N(CCO)c2ccccc2CN(C)CC=Cc2ccc(Cl)cc2)cc1 [KN-93]
kinase activity, δ subtype of CaMKII (δ subtype of CaMKII [3]): 90% | IC50 (CaMKII): 1000 to 4000 nM | Ki (CaMKII): 370 nM | activity against δ subtype of CaMKII (δ subtype of CaMKII [4]): Neither compound showed activity | inhibition of δ subtype of CaMKII (δ subtype of CaMKII [4]): 53% | activity against γ subtype of CaMKII (γ subtype of CaMKII): Neither compound showed activity | inhibition of γ subtype of CaMKII (γ subtype of CaMKII): 33% | kinase activity, α subtype of CaMKII (α subtype of CaMKII): 90% | kinase activity, β subtype of CaMKII (β subtype of CaMKII [5]): 90% | activity against β subtype of CaMKII (β subtype of CaMKII [6]): Neither compound showed activity | inhibition of β subtype of CaMKII (β subtype of CaMKII [6]): 80% | kinase activity, γ subtype of CaMKII (CaMKIIγ): 90%

CN(C)S(=O)(=O)c1ccc2c(c1)/C(=C/c1cc3c([nH]1)CCCC3)C(=O)N2 [SU6656]
inhibition of kinase activity, δ subtype of CaMKII (δ subtype of CaMKII [3]; at 0.5 μM in the RBC study): ~ 30% | inhibition of kinase activity, α subtype of CaMKII (α subtype of CaMKII; at 0.5 μM in the RBC study): ~ 30% | number of different kinases with more than 60 percent inhibition (300 kinases): 38 kinases | number of different kinases with more than 80 percent inhibition (300 kinases): 19 kinases | inhibition of kinase activity, β subtype of CaMKII (β subtype of CaMKII [5]; at 0.5 μM in the RBC study): ~ 30%
